In ChEMBL document CHEMBL4706563, “Triphenylethylene analogues: Design, synthesis and evaluation of antitumor activity and topoisomerase inhibitors” (Eur J Med Chem, 2020):
Activity calls are given as the source filed them. The rule behind the calls is not given here.

Key:
Assay type in all cases: functional
CCRF-CEM = experiment: Antiproliferative activity against human CCRF-CEM cells assessed as growth inhibition at 10 uM relative to control; details: read-out: GI
How it was run: (§1)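 Single-dose screen run by the US National Cancer Institute across its 60-human tumour cell line panel. Each compound was tested at one concentration. Percent growth inhibition was recorded for each cell line.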

HL-60(TB) = experiment: Antiproliferative activity against human HL-60(TB) cells assessed as growth inhibition at 10 uM relative to control; details: read-out: GI
K562 = experiment: Antiproliferative activity against human K562 cells assessed as growth inhibition at 10 uM relative to control; details: read-out: GI; how it was run: as §1
MOLT-4 = experiment: Antiproliferative activity against human MOLT-4 cells assessed as growth inhibition at 10 uM relative to control; details: read-out: GI; how it was run: as §1
RPMI-8226 = experiment: Antiproliferative activity against human RPMI-8226 cells assessed as growth inhibition at 10 uM relative to control; details: read-out: GI; how it was run: as §1
A549 = experiment: Antiproliferative activity against human A549 cells assessed as growth inhibition at 10 uM relative to control; details: read-out: GI; how it was run: as §1
HOP-62 = experiment: Antiproliferative activity against human HOP-62 cells assessed as growth inhibition at 10 uM relative to control; details: read-out: GI; how it was run: as §1
HOP-92 = experiment: Antiproliferative activity against human HOP-92 cells assessed as growth inhibition at 10 uM relative to control; details: read-out: GI; how it was run: as §1
NCI-H226 = experiment: Antiproliferative activity against human NCI-H226 cells assessed as growth inhibition at 10 uM relative to control; details: read-out: GI; how it was run: as §1
NCI-H322M = experiment: Antiproliferative activity against human NCI-H322M cells assessed as growth inhibition at 10 uM relative to control; details: read-out: GI; how it was run: as §1
NCI-H460 = experiment: Antiproliferative activity against human NCI-H460 cells assessed as growth inhibition at 10 uM relative to control; details: read-out: GI; how it was run: as §1
COLO 205 = experiment: Antiproliferative activity against human COLO 205 cells assessed as growth inhibition at 10 uM relative to control; details: read-out: GI; how it was run: as §1
HCT-116 = experiment: Antiproliferative activity against human HCT-116 cells assessed as growth inhibition at 10 uM relative to control; how it was run: as §1
HCT-15 = experiment: Antiproliferative activity against human HCT-15 cells assessed as growth inhibition at 10 uM relative to control; details: read-out: GI; how it was run: as §1
HT-29 = experiment: Antiproliferative activity against human HT29 cells assessed as growth inhibition at 10 uM relative to control; details: read-out: GI; how it was run: as §1
SF-295 = experiment: Antiproliferative activity against human SF-295 cells assessed as growth inhibition at 10 uM relative to control; details: read-out: GI; how it was run: as §1
SF-539 = experiment: Antiproliferative activity against human SF-539 cells assessed as growth inhibition at 10 uM relative to control; details: read-out: GI; how it was run: as §1
SNB-75 = experiment: Antiproliferative activity against human SNB-75 cells assessed as growth inhibition at 10 uM relative to control; details: read-out: GI
How it was run: (§2)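 NCI 60 human tumour cell line panel screen. Compounds tested at a single dose and growth inhibition (%) determined for each line.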

U-251 = experiment: Antiproliferative activity against human U251 cells assessed as growth inhibition at 10 uM relative to control; details: read-out: GI; how it was run: as §2
LOX IMVI = experiment: Antiproliferative activity against human LOX IMVI cells assessed as growth inhibition at 10 uM relative to control; details: read-out: GI; how it was run: as §1
M14 = experiment: Antiproliferative activity against human M14 cells assessed as growth inhibition at 10 uM relative to control; details: read-out: GI; how it was run: as §1
MDA-MB-435 = experiment: Antiproliferative activity against human MDA-MB-435 cells assessed as growth inhibition at 10 uM relative to control; details: read-out: GI; how it was run: as §1
SK-MEL-2 = experiment: Antiproliferative activity against human SK-MEL-2 cells assessed as growth inhibition at 10 uM relative to control; details: read-out: GI; how it was run: as §1
SK-MEL-28 = experiment: Antiproliferative activity against human SK-MEL-28 cells assessed as growth inhibition at 10 uM relative to control; details: read-out: GI; how it was run: as §2
SK-MEL-5 = experiment: Antiproliferative activity against human SK-MEL-5 cells assessed as growth inhibition at 10 uM relative to control; details: read-out: GI; how it was run: as §2
IGROV-1 = experiment: Antiproliferative activity against human IGROV-1 cells assessed as growth inhibition at 10 uM relative to control; details: read-out: GI; how it was run: as §1
OVCAR-3 = experiment: Antiproliferative activity against human OVCAR-3 cells assessed as growth inhibition at 10 uM relative to control; details: read-out: GI; how it was run: as §1
OVCAR-4 = experiment: Antiproliferative activity against human OVCAR-4 cells assessed as growth inhibition at 10 uM relative to control; details: read-out: GI; how it was run: as §1
NCI/ADR-RES = experiment: Antiproliferative activity against human NCI/ADR-RES cells assessed as growth inhibition at 10 uM relative to control; details: read-out: GI; how it was run: as §1
SK-OV-3 = experiment: Antiproliferative activity against human SK-OV-3 cells assessed as growth inhibition at 10 uM relative to control; details: read-out: GI; how it was run: as §2
786-0 = experiment: Antiproliferative activity against human 786-0 cells assessed as growth inhibition at 10 uM relative to control; details: read-out: GI; how it was run: as §1
A498 = experiment: Antiproliferative activity against human A498 cells assessed as growth inhibition at 10 uM relative to control; details: read-out: GI; how it was run: as §1
ACHN = experiment: Antiproliferative activity against human ACHN cells assessed as growth inhibition at 10 uM relative to control; details: read-out: GI; how it was run: as §1
SN12C = experiment: Antiproliferative activity against human SN12C cells assessed as growth inhibition at 10 uM relative to control; details: read-out: GI; how it was run: as §2
UO-31 = experiment: Antiproliferative activity against human UO-31 cells assessed as growth inhibition at 10 uM relative to control; details: read-out: GI; how it was run: as §2
DU-145 = experiment: Antiproliferative activity against human DU-145 cells assessed as growth inhibition at 10 uM relative to control; details: read-out: GI; how it was run: as §1
MCF7 = experiment: Antiproliferative activity against human MCF7 cells assessed as growth inhibition at 10 uM relative to control; details: read-out: GI; how it was run: as §1
MDA-MB-231 = experiment: Antiproliferative activity against human MDA-MB-231 cells assessed as growth inhibition at 10 uM relative to control; details: read-out: GI; how it was run: as §1
T47D = experiment: Antiproliferative activity against human T47D cells assessed as growth inhibition at 10 uM relative to control; details: read-out: GI; how it was run: as §2
MDA-MB-468 = experiment: Antiproliferative activity against human MDA-MB-468 cells assessed as growth inhibition at 10 uM relative to control; details: read-out: GI; how it was run: as §1
OVCAR-8 = experiment: Antiproliferative activity against human OVCAR-8 cells assessed as growth inhibition at 10 uM relative to control; details: read-out: GI; how it was run: as §1
Leukemia cell = experiment: Antiproliferative activity against human leukemia cells
[1] = Antiproliferative activity against human CNS cancer cells; details: CNS cell
[2] = Antiproliferative activity against human Melanoma cells; details: Melanoma cell line
[3] = Antiproliferative activity against human ovarian cancer cells; details: Ovarian cancer cell line
[4] = Antiproliferative activity against human renal cancer cells; details: Renal cancer cell line
[5] = Antiproliferative activity against human breast cancer cells; details: Breast cancer cell line
[6] = read-out: LC50 (the source's name)

C/C(=C(/c1ccccc1)c1ccc(OCC(O)CNCCN2CCOCC2)cc1)c1ccccc1 (centres undefined)
inhibition of growth at 10 µM (CCRF-CEM): 43.5% | inhibition of growth at 10 µM (HL-60(TB)): 71% | inhibition of growth at 10 µM (K562): 97.6% | inhibition of growth at 10 µM (MOLT-4): 59% | inhibition of growth at 10 µM (RPMI-8226): 79.8% | inhibition of growth at 10 µM (A549): 29.2% | inhibition of growth at 10 µM (HOP-62): 25.1% | inhibition of growth at 10 µM (HOP-92): 40.9% | inhibition of growth at 10 µM (NCI-H226): 3.88% | inhibition of growth at 10 µM (NCI-H322M): 27.3% | inhibition of growth at 10 µM (NCI-H460): 82.4% | inhibition of growth at 10 µM (COLO 205): -64.5% | growth inhibition (GI) (HCT-116): inactive | inhibition of growth at 10 µM (HCT-15): 95.5% | inhibition of growth at 10 µM (HT-29): 96.8% | inhibition of growth at 10 µM (SF-295): 28.8% | inhibition of growth at 10 µM (SF-539): 27.2% | inhibition of growth at 10 µM (SNB-75): 34.2% | inhibition of growth at 10 µM (U-251): 67.4% | inhibition of growth at 10 µM (LOX IMVI): 81.3% | inhibition of growth at 10 µM (M14): 7.31% | inhibition of growth at 10 µM (MDA-MB-435): -63.8% | inhibition of growth at 10 µM (SK-MEL-2): 5.09% | inhibition of growth at 10 µM (SK-MEL-28): -86.2% | inhibition of growth at 10 µM (SK-MEL-5): 71% | inhibition of growth at 10 µM (IGROV-1): 36.6% | inhibition of growth at 10 µM (OVCAR-3): 22.1% | inhibition of growth at 10 µM (OVCAR-4): 29.8% | inhibition of growth at 10 µM (NCI/ADR-RES): 19.8% | inhibition of growth at 10 µM (SK-OV-3): 4.57% | inhibition of growth at 10 µM (786-0): 2.44% | inhibition of growth at 10 µM (A498): 20.1% | inhibition of growth at 10 µM (ACHN): 18.6% | inhibition of growth at 10 µM (SN12C): 23.9% | inhibition of growth at 10 µM (UO-31): 30.8% | inhibition of growth at 10 µM (DU-145): 32.2% | inhibition of growth at 10 µM (MCF7): 55.4% | inhibition of growth at 10 µM (MDA-MB-231): 70.6% | inhibition of growth at 10 µM (T47D): 10.7% | inhibition of growth at 10 µM (MDA-MB-468): 46.9% | inhibition of growth at 10 µM (OVCAR-8): 21.8% | GI50 (Leukemia cell): 2.19 µM | LC50 (concentration killing 50% of cells) (Leukemia cell): 23.9 µM | TGI (Leukemia cell): 5.8 µM | GI50 [1]: 2.81 µM | TGI [1]: 9.9 µM | CC50 [1, 6]: 25.2 µM | GI50 [2]: 1.87 µM | LC50 [2]: 8.55 µM | TGI [2]: 3.74 µM | GI50 [3]: 5.2 µM | TGI [3]: 16.3 µM | CC50 [3, 6]: 45.8 µM | GI50 [4]: 2.4 µM | TGI [4]: 7.75 µM | CC50 [4, 6]: 22 µM | GI50 [5]: 3.69 µM | TGI [5]: 9.08 µM | CC50 [5, 6]: 29.1 µM
